Bioassay records: PubChem BioAssay, The Scripps Research Institute Molecular Screening Center
Hits are enriched below; roughly 4.6% of the tested compounds scored in any of these assays.
TAAR1 agonist: agonists of human TAAR1 | Q96RJ0 | CHO RD-HGA16 TAAR1, Fluo-8 calcium fluorescence; vehicle wells 0%, saturating PEA agonist 100% | activation, % at 3 µM | 360,000 compounds, 0.99% hits | AID 624467;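 active means activation above the mean activation of all test compounds in the run plus 3 SD, cut at about 38% in these data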
Target sequence (Q96RJ0 whole entry, looked up): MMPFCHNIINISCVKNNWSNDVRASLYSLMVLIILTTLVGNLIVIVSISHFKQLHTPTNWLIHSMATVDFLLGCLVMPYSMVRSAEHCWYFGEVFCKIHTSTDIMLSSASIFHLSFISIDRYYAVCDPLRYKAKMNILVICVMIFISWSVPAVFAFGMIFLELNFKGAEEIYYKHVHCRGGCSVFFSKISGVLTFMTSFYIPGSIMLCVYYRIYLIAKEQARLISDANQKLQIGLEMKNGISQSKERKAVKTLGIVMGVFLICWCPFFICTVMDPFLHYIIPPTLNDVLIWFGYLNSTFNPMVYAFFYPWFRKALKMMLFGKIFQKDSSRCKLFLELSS
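Benchmarks: low control DMSO, high control PEA (EC100); System: CHO RD-HGA16 cells carrying human TAAR1 plus Gα16; Detection: Fluo-8 fluorescence, 5 s baseline then 140 s kinetic read; Schedule: 17-24 h plating, Fluo-8 75 min 37 °C, 30 min RT; Read-out basis: % activation from peak over basal fluorescence ratio, DMSO-to-PEA scaled.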
CHO parental Ca: counter-screen for OX1R antagonists: effect in parental CHO cells. parental CHO-K1, ATP-induced calcium, Fluo-8 fluorescence. inhibition, % at 5.6 µM. 330,000 compounds, 0.63% hits. AID 463079;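 active means inhibition above that plate's mean sample inhibition plus 3 SD, cut at about 26% in these data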;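 further: 0% = ATP-challenged DMSO wells and 100% = DMSO wells without ATP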
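Test system: untransfected parental CHO cell line; also added: ATP stimulus; dosing: 5.6 µM, single dose; signal: calcium-sensitive Fluo-8 fluorescence; measure: percent inhibition of ATP-evoked calcium rise, normalized to controls; benchmarks: low control ATP plus DMSO, high control DMSO only; replication: one well per compound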
TAAR1 antagonist: antagonists of human TAAR1; Q96RJ0; CHO RD-HGA16 TAAR1, Fluo-8 calcium fluorescence, antagonist; inhibition, % at 3 µM; 360,000 compounds, 1.5% hits;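 active means inhibition above a per-plate cutoff, the mean inhibition of test compounds on that plate plus 3 SD, cut at about 49% in these data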;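 further: 0% = DMSO plus EC80 beta-PEA response and 100% = DMSO alone without agonist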
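Test system: RD-HGA16 CHO cells with stable hTAAR1 and Gα16 / Probe or stimulus: EC80 β-phenethylamine stimulus / Times: seeding 17-24 h prior, 75-min 37 °C, 30-min RT dye loading / Detection: Fluo-8 calcium-sensitive fluorescence / Read-out basis: % inhibition scaled between DMSO and EC80 PEA controls / Repeats: singlicate, one well per test compound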
OX1R antag-1: OX1R (human) antagonism. OX1R-expressing cells, FRET antagonist read-out. O43613. 330,000 compounds, 1.8% hits. inhibition, % at 6.6 µM; in the data active means inhibition mostly above about 38%, no sharp cut-off; inactive means mostly below about 40%;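 further: 0% = agonist challenge alone and 100% = reference antagonist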
OX1R antag-2: human HCRTR1 antagonism | O43613 | CHO/OX1R cells, Fluo-8 calcium fluorescence, orexin A | inhibition, % at 5 µM | 330,000 compounds, 0.43% hits;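 active means inhibition above its plate's threshold, mean inhibition of all tested compounds on the plate plus 3 SD, cut at about 37% in these data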;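 further: 0% = orexin A challenge wells and 100% = SB-334867-A antagonist wells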
GPR7 antag: antagonists of human GPR7 (neuropeptides B/W receptor 1); P48145; inhibition, % at 4.4 µM; 290,000 compounds, 1.1% hits; GPR7-expressing cells, fluorescence antagonist assay; AID 1861; in the data active means inhibition above about 16%, passing the limit was not always enough;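 further: cells stimulated with the agonist NPW; 0% = agonist with vehicle and 100% = vehicle without agonist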
Target sequence (P48145 whole entry, looked up): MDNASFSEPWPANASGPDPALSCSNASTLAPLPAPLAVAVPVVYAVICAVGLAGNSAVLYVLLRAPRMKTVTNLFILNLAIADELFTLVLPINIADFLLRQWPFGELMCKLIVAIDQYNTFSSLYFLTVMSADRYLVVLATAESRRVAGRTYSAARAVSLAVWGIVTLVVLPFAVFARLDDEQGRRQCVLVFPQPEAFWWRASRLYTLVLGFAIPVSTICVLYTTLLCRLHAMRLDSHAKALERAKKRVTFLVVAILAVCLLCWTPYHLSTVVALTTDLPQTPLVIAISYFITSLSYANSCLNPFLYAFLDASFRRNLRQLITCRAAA
OX1R HTRF confirm: OX1R (human) antagonism, HTRF confirmed | shares compounds with OX1R antag-1 | OX1R-expressing cells, HTRF antagonist assay | inhibition, % at 6.6 µM | 1,800 compounds, 49% hits; in the data active means inhibition above about 55%;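 further: CHO cells expressing OX1R stimulated with orexin A at about EC80; 0% = agonist challenge alone and 100% = reference antagonist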
CHO-K1 HTRF cnt: counter-screen: parental CHO-K1 HTRF response; shares compounds with OX1R antag-1; AID 493232; parental CHO-K1 cells, HTRF counterscreen; 1,800 compounds, 48% hits; inhibition, % at 6.6 µM; in the data active means inhibition above about 17%;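 further: 0% = agonist challenge with vehicle and 100% = vehicle alone without agonist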
Active calls of the source: *; . = not tested or not shown; + = active, no number.

SMILES	TAAR1 agonist	CHO parental Ca	TAAR1 antagonist	OX1R antag-1	OX1R antag-2	GPR7 antag	OX1R HTRF confirm	CHO-K1 HTRF cnt
CCOC(=O)Cc1csc(NC(=O)c2cc(OC)cc(OC)c2)n1	2	-7	-2	19	-10	-2	.	.
Cc1cn([C@H]2C[C@H](O)[C@@H](/C=C/C(=O)N3CCN(Cc4ccc(F)cc4)CC3)O2)c(=O)[nH]c1=O	1	.	-2	.	.	.	.	.
C#Cc1ccc2c(c1)COc1c3ccccc3nn1-2	11	-27	4	84*	-26	.	60*	14
Clc1ccccc1C1CC(c2ccccc2)Nc2ncnn21 (centres undefined)	4	-7	2	79*	-16	-5	22	1
CN(Cc1ccccc1)C(=O)c1cnc(Cc2c[nH]c3ccccc23)c(I)c1	8	.	38	.	.	.	.	.
COc1cc(NC(=O)CN2CCN(C(=O)c3ccco3)CC2)c(C)cc1[N+](=O)[O-]	1	.	5	.	.	.	.	.
Cc1c(C(=O)NCc2ccco2)sc2nc(-c3ccccc3)cn12	8	-10	14	23	-12	1	.	.
COc1ccc2cc(C(N)=O)/c(=N/NC(=O)c3ccco3)oc2c1	2	-3	11	79*	-7	-7	54	11
Cc1ccc(Nc2nc3nonc3[nH]c2=O)cc1C	4	16	21	78*	17	12	33	7
CC(O)c1nc2cc([N+](=O)[O-])ccc2n1Cc1ccccc1 (centres undefined)	6	-14	-12	12	-9	-5	.	.
Cc1ccc2c(c1)N(CC(=O)NC1CCCCC1C)C(=O)CO2 (centres undefined)	0	-14	16	111*	-12	-6	37	-2
C[C@@H]1CN([C@H](C)CO)S(=O)(=O)c2ccc(Br)cc2O[C@@H]1CN(C)Cc1ccc(-c2ccccc2)cc1	1	.	-28	.	.	.	.	.
Cc1cc(C)c(C2=NOC3c4ccccc4OCC23)c(C)c1 (centres undefined)	1	.	-11	.	.	.	.	.
COc1ccc(NC(=O)c2cc(C3CCCCN3C(=O)c3ccc(NC(C)=O)cc3)on2)c(C)c1 (centres undefined)	0	.	2	.	.	.	.	.
COC(=O)c1cc(C(=O)OCC(=O)N(C)C2CCS(=O)(=O)C2)cc([N+](=O)[O-])c1 (centres undefined)	1	-12	-11	120*	-8	-9	88*	70*
O=C(O)c1ccc(Nc2ccc([N+](=O)[O-])c3nonc23)cc1	0	.	-3	.	.	1	.	.
CC(C)Cn1[nH]c2c3c(ccc2c1=O)C(=O)c1ccccc1C3=O	.	-25	.	135*	-23	-1	37	33*
Cc1nc2c(ccc3nc(NC(=O)Cc4ccccc4)sc32)s1	-3	-18	-2	77*	5	-7	89*	3
CCOc1ccc(-c2cc(N)n(S(=O)(=O)c3ccc(OC)c(OC)c3)n2)cc1	-3	-10	6	23	-23	1	.	.
COc1cc2c(cc1NC(=O)CCCCCN1C(=O)CCC1=O)oc1ccccc12	0	-27	4	80*	26	-3	84*	14
O=C(Nn1cnnc1)c1cc([N+](=O)[O-])cc([N+](=O)[O-])c1	-1	-6	-10	113*	-9	-8	66*	84*
C=CCN1CCc2c(cc(O)c(O)c2Br)[C@@H](c2ccccc2)C1	0	-20	-10	14	-17	.	.	.
COCCN1C(=O)COc2ccccc2C1C(=O)NCc1ccccc1 (centres undefined)	0	.	0	.	.	.	.	.
CC(C)Nc1nc(Nc2ccc(C#N)cc2)c2sccc2n1	1	.	11	.	.	.	.	.
CC(C)C[C@H](NC(=O)N1CC(=O)Nc2ccccc21)C(=O)N[C@@H](Cc1c[nH]c2ccccc12)C(=O)O	1	0	-12	82*	20	-4	44	5
SMILES	TAAR1 agonist	CHO parental Ca	TAAR1 antagonist	OX1R antag-1	OX1R antag-2	GPR7 antag	OX1R HTRF confirm	CHO-K1 HTRF cnt
Cc1cc(C)n(C(=O)c2cc([N+](=O)[O-])cc([N+](=O)[O-])c2)n1	-2	6	-19	104*	1	-5	71*	62*
O=[N+]([O-])c1ccc(S(=O)(=O)NCC2CCCO2)cc1 (centres undefined)	0	-11	7	81*	-18	1	46	47*
COC(=O)c1ccccc1COn1c(=O)c[n+]([O-])c2ccccc21	3	-14	-7	85*	-24	-1	31	29*
CC(NC(=O)c1ccccc1NC(=O)CN1CCN(c2ccccc2O)CC1)c1ccccc1 (centres undefined)	25	-28	36	4	4	.	.	.
Cc1cccc(-c2nc(CN3CCN(Cc4cccc(F)c4)CC3)c(C)o2)c1	1	-17	-8	-7	-32	4	.	.
CCCCNc1ccc2nsnc2c1[N+](=O)[O-]	3	1	-14	120*	-10	-12	59*	90*
CC(C)(C)c1ccc(S(=O)(=O)O/N=C2/CCCCC2c2ccc([N+](=O)[O-])cc2[N+](=O)[O-])cc1 (centres undefined)	15	8	0	115*	-15	-3	41	47*
O=C(COc1ccc2ccccc2c1)Nc1cccnc1Cl	0	-27	-4	12	-34	-10	.	.
COc1cc2c(cc1OC)CN(C(=O)CN1C(=O)c3ccc([N+](=O)[O-])cc3C1=O)CC2	1	-29	2	98*	-34	.	45	37*
O=C(Oc1ccc(Br)cc1C(=S)N1CCCCC1)c1cc([N+](=O)[O-])cc([N+](=O)[O-])c1	.	-6	.	130*	-19	2	73*	70*
Nc1nc(Nc2ccccc2)nc(NCc2ccco2)c1[N+](=O)[O-]	20	-22	21	26	-43	-25	.	.
COC(=O)C1=C(C)N(Cc2cccc(C(F)(F)F)c2)C(=NCc2cccc(C(F)(F)F)c2)NC1c1ccc(Cl)cc1 (centres undefined)	11	.	6	.	.	.	.	.
O=C(COc1ccccc1F)Nc1ccc(S(=O)(=O)NCc2ccco2)cc1	18	5	25	33	21	-7	.	.
CCCS(=O)(=O)N1CCN(c2cc3c(cc2[N+](=O)[O-])n(C)c(=O)n3C)CC1	8	2	11	78*	-5	-8	33	49*
COC(=O)c1ccc2nc(-c3ccc(F)cc3)c(Cc3ccccc3C(F)(F)F)n2c1	1	.	-18	.	.	.	.	.
COc1ccc(C(C(=O)NC2CCCC2)N(CCCO)C(=O)c2snc(C(N)=O)c2N)cc1 (centres undefined)	3	-18	9	121*	-21	-6	20	-3
